NPY-Y1 PAM-ag = potentiates or activates human NPY-Y1 receptor. P25929. NPY-Y1 expressing cells, potentiator/agonist activation. activation, % at 3.6 µM. hit rate 0.37% among 220,000. AID 1304; in the data active means activation above about 33%, passing the limit was not always enough;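 further: cells stimulated with NPY at EC10 then isoproterenol at EC100; 0% = low agonist plus stimulus and 100% = saturating agonist plus stimulus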
Rad51 HR inh = Rad51 (human) homologous recombination inhibition; hit rate 0.085% among 200,000; hRad51 DNA strand exchange, fluorescence dequenching; Q06609; inhibition, % at 10 µM; AID 1385;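 active means inhibition above 40% at the single screening dose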;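 further: 0% = DMSO control wells and 100% = blanks with heterologous ssDNA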
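Test system: preformed human Rad51 ssDNA filaments. Compound dosing: single dose, 10 µM final compound. Incubation: filaments 15 min 37 °C, then compound 30 min. Technique: FRET fluorescence dequenching, excitation 485 nm, emission 520 nm. Read-out basis: percent inhibition from fluorescence, normalised to plate control and blank means. Benchmarks: plate controls and plate blanks.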
Measles CPE = protection of cells from measles virus; Measles virus-infected cells, CPE protection, absorbance; protection (pct of control), % at 4 µM; hit rate 1.5% among 140,000; AID 841; in the data active means protection mostly above about 24%, no sharp cut-off; inactive means mostly below about 26%
NPY-Y2 PAM-ag = potentiates or activates human NPY-Y2 receptor. P49146. cells expressing NPY-Y2, potentiator/agonist read-out. activation, % at 3.6 µM. hit rate 0.45% among 220,000. AID 1359; in the data active means activation above about 27%;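 further: cells stimulated with NPY near EC25 plus isoproterenol at EC100; 0% = vehicle plus submaximal agonist and 100% = vehicle plus saturating agonist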
Target sequence (P49146 whole entry, looked up): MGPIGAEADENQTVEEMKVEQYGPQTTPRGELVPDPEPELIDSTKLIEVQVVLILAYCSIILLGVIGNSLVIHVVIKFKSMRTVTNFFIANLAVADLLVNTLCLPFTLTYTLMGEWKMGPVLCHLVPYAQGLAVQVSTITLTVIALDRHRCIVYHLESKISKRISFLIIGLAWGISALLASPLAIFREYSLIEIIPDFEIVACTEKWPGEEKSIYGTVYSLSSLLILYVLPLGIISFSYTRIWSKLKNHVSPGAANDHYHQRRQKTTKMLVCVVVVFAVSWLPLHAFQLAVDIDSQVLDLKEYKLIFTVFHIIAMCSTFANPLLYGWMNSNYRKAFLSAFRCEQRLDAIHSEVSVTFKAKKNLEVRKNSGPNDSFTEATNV
NPY-Y2 antag = antagonists of human neuropeptide Y receptor Y2; P49146; NPY-Y2 expressing cells, antagonist mode; inhibition, % at 2.7 µM; hit rate 0.99% among 140,000; in the data active means inhibition above about 17%;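 further: 0% = vehicle with agonist challenge and 100% = reference antagonist with challenge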
NPY-Y1 antag = antagonists of human neuropeptide Y receptor Y1; HEK293-CNG Y1 cells, membrane potential fluorescence; NPY at EC95, then isoproterenol; inhibition, % at 3.6 µM; hit rate 1% among 200,000;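 active means inhibition above the campaign mean inhibition of all tested compounds plus 3 SD, cut at about 20% in these data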;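 further: 0% = DMSO wells given NPY plus isoproterenol and 100% = isoproterenol alone without NPY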
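System: HEK293 cells with Y1 receptor plus CNG channel / Probe or stimulus: NPY 25 nM then isoproterenol 1 µM plus Ro 20-1724 25 µM / Compound: one concentration, 3.6 µM, in 0.4% DMSO / Schedule: compound incubation 1 h at room temperature, readout 45 min post-stimulation / Measured by: membrane potential fluorescence / Read-out: % inhibition of NPY effect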
NPY-Y1 antag ct = antagonizes human NPY-Y1, counter-screen to NPY-Y2 antagonists | shares compounds with NPY-Y2 antag | cell-based NPY-Y1 antagonism counterscreen | inhibition, % at 3.6 µM | hit rate 19% among 710; in the data active means inhibition above about 20%;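 further: cells challenged with NPY then isoproterenol with cAMP sensed through a CNG channel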
NPY2 antag conf = human NPY-Y2 antagonism, confirmation | HEK293 NPY-Y2 CNG channel, membrane potential fluorescence | hit rate 32% among 710 | inhibition, % at 2.8 µM | shares compounds with NPY-Y2 antag;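 active means mean inhibition of triplicate wells above the hit cutoff set in the primary screen, cut at about 17% in these data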;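 further: 0% = DMSO with NPY challenge and 100% = BIIE0246 high control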
* marks the source's active call; other numbers are inactive results; . = no result given. A selection: hits, their analogues and other compounds. The true share with any hit is near 2.8%.

SMILES	NPY-Y1 PAM-ag	Rad51 HR inh	Measles CPE	NPY-Y2 PAM-ag	NPY-Y2 antag	NPY-Y1 antag	NPY-Y1 antag ct	NPY2 antag conf
Cc1ccc(S(=O)(=O)N(C)c2ccc(OCC(=O)Nc3nnc(C4CC4)s3)cc2)cc1	18	9	.	7	.	-4	.	.
COc1ccc(C(C)=O)cc1CSc1nc2ccccc2c(=O)n1-c1ccccc1	2	3	4	9	11	0	.	.
C=CCn1c(SCC(N)=O)nnc1-c1cnccn1	12	5	.	-7	.	.	.	.
COC(=O)c1ccccc1NC(=O)Cn1c(-c2nonc2N)nc2ccccc21	-43	.	4	-13	39*	20	19	24*
O=C(O)COc1ccccc1/C=N/NC(=O)CN1CCN(S(=O)(=O)c2ccc(Br)cc2)CC1	12	-17	.	3	.	.	.	.
Clc1cccc(-c2nnc(SCc3nc4ccccc4[nH]3)n2Cc2ccco2)c1	-27	-5	20	-37	4	14	.	.
CC1=NN(c2ccccc2)C(=O)/C1=C\c1ccc(Br)s1	-32	-2	38	-2	17*	5	31*	34*
C=CCn1c(SC2CCOC2=O)nc2scc(C3CC3)c2c1=O (centres undefined)	-5	0	25	-22	45*	12	30*	81*
CCOC(=O)N1CCC(NC(=O)C2CCN(c3ccc(N4CCOCC4)nn3)CC2)CC1	7	-3	48*	1	-2	1	.	.
COc1ccc(/C=N/NC(=O)CCOc2ccccc2C)cc1OC	-18	23	5	13	35*	8	12	16
CCOC(=O)c1ccc(S(=O)(=O)Nc2cc(C(=O)O)ccc2Cl)cc1	-5	5	.	-21	.	2	.	.
Cc1cc2nc(N=C(N)N)nc(C)c2cc1C	-6	3	.	2	.	1	.	.
COCCNC(=O)c1ccc(N(C)S(=O)(=O)c2ccc(OC)c(OC)c2)cc1	-6	5	68*	22	-1	2	.	.
CS(=O)(=O)NCc1nnc(SCc2ccccc2C(F)(F)F)o1	14	1	7	0	4	10	.	.
COc1ccc(C(c2c(O)nc[nH]c2=O)c2c(O)nc[nH]c2=O)cc1	1	25	.	11	.	.	.	.
CCCOc1ccc(CN(CCC#N)C(=S)NC(=O)c2ccccc2)cc1	-13	6	1	-5	2	-2	.	.
O=C(CSc1ncn(-c2ccccc2)n1)Nc1ccc2c(c1)OCCO2	-24	-1	9	-3	18*	5	27*	24*
Clc1ccc(-c2nnc(CSc3nnc(-c4cccs4)n3Cc3ccccc3)o2)cc1	-12	.	3	19	25*	15	23*	5
CCC(C(=O)O)n1nc(-c2ccccc2)c2cc(Cl)ccc21 (centres undefined)	-5	18	.	-8	.	8	.	.
Cc1ccc(OCCNc2ccc(C(F)(F)F)cc2[N+](=O)[O-])cc1	19	7	17	1	21*	0	20	17
O=C1CCC(=O)N1c1nc2n(n1)C(c1ccccc1)C=C(c1ccc(Br)cc1)N2 (centres undefined)	89*	-4	0	7	0	-6	.	.
CCCCNC(=O)c1onc(CSc2cc(C)ccc2C)c1C(=O)O	-24	-12	8	-20	21*	18	31*	25*
Cc1cc(C)c(N=C2CCCN2Cc2ccccc2)c(C#N)c1	5	-5	17	11	12	6	.	.
CC(C)NC[C@H](O)COc1cccc2ccccc12	.	-2	.	.	.	.	.	.
O=[N+]([O-])c1cc(/C=N/O)ccc1Sc1ccccc1	13	-13	7	-4	1	-2	.	.
SMILES	NPY-Y1 PAM-ag	Rad51 HR inh	Measles CPE	NPY-Y2 PAM-ag	NPY-Y2 antag	NPY-Y1 antag	NPY-Y1 antag ct	NPY2 antag conf
COc1ccccc1-n1c(-c2ccc(Cl)cc2)c[nH]c1=S	19	-1	.	14	.	-2	.	.
Cc1cc(C(=O)OCC(=O)c2cccs2)c2ccccc2n1	-3	-3	.	-16	.	-4	.	.
O=C(/C(=N\Nc1ccc(Br)cc1)Sc1nnnn1-c1ccccc1)c1ccccc1	-9	.	7	6	1	-2	.	.
Cc1cccc(NC(=O)c2sc(Cl)nc2C)c1C	2	-6	10	1	18*	-3	-1	2
Cc1ccc(SCc2cc(-c3ccc(Cl)cc3)no2)cc1	-11	.	6	5	19*	6	13	17
O=C(Cc1ccccc1)Nn1cnc2ccccc21	3	1	.	-7	25*	3	2	0
CNC(=O)C(=O)NCC1OCCN1S(=O)(=O)c1ccc2c(c1)OCCO2 (centres undefined)	8	5	.	2	.	1	.	.
CCCc1cc(=O)[nH]c(SCC(=O)c2cc(C)n(C)c2C)n1	-40	-2	8	-9	19*	3	4	11
O=C(Cc1ccccc1)Nc1nc2ccccc2s1	2	-2	52*	5	2	-4	.	.
CC(C)COc1ccc(C(=O)OC2CC(C)(C)OCC2CN(C)C)cc1 (centres undefined)	-34	13	7	-32	24*	16	16	30*
COc1ccc(C(C)=O)cc1CSc1nc2ccccc2c(=O)n1-c1ccccc1C	-12	3	11	-1	20*	15	11	13
Cc1oc2ccc(Br)cc2c(=O)c1-c1nn[nH]n1	-10	13	.	-16	.	7	.	.
COc1ccc(-c2nnc(SCc3nnc(-c4ccc(Cl)cc4)o3)n2-c2ccccc2)cc1	-2	9	20	-5	23*	6	18	14
CCCc1cc(C(=O)O)c2ccccc2n1	12	-2	10	-7	3	3	.	.
Cc1cccc(N2CCN(C(=O)C(Cc3ccccc3)n3cccc3)CC2)c1C (centres undefined)	-36	-1	3	-12	26*	17	13	13
COCCCNC(=O)CS(=O)Cc1nc(-c2cccc(OC)c2)oc1C (centres undefined)	-6	-6	39*	-18	0	10	.	.
COc1ccc(-c2nnc3sc(C(C)N4C(=O)c5ccccc5C4=O)nn23)cc1 (centres undefined)	-33	2	11	-30	21*	8	18	29*
CCCc1nnc(NC(=O)C(CC)OC(=O)c2cc(C)nc3ccccc23)s1 (centres undefined)	-7	2	29	-9	4	5	.	.
Cc1ccc(-c2c[n+](Cc3ccc(Cl)c(Cl)c3)c3n2CCC3)cc1	0	-1	7	-7	7	8	.	.

Source: PubChem
